From ChEMBL document CHEMBL4007402 (J Med Chem, 2017)

Legend:
[1] = system: 769-P; assay: Growth inhibition of human 769-P cells after 72 hrs by CellTiter-Glo or CCK-8 assay; assay type: functional
[2] = target: T1, Tyrosine-protein kinase JAK3 (Homo sapiens) (UniProt P52333); assay: Inhibition of recombinant TEL-fused JAK3 (unknown origin) expressed in mouse BAF3 cells assessed as growth inhibition after 72 hrs by CellTiter-Glo or CCK-8 assay; assay type: cell-based
T1 sequence (whole entry): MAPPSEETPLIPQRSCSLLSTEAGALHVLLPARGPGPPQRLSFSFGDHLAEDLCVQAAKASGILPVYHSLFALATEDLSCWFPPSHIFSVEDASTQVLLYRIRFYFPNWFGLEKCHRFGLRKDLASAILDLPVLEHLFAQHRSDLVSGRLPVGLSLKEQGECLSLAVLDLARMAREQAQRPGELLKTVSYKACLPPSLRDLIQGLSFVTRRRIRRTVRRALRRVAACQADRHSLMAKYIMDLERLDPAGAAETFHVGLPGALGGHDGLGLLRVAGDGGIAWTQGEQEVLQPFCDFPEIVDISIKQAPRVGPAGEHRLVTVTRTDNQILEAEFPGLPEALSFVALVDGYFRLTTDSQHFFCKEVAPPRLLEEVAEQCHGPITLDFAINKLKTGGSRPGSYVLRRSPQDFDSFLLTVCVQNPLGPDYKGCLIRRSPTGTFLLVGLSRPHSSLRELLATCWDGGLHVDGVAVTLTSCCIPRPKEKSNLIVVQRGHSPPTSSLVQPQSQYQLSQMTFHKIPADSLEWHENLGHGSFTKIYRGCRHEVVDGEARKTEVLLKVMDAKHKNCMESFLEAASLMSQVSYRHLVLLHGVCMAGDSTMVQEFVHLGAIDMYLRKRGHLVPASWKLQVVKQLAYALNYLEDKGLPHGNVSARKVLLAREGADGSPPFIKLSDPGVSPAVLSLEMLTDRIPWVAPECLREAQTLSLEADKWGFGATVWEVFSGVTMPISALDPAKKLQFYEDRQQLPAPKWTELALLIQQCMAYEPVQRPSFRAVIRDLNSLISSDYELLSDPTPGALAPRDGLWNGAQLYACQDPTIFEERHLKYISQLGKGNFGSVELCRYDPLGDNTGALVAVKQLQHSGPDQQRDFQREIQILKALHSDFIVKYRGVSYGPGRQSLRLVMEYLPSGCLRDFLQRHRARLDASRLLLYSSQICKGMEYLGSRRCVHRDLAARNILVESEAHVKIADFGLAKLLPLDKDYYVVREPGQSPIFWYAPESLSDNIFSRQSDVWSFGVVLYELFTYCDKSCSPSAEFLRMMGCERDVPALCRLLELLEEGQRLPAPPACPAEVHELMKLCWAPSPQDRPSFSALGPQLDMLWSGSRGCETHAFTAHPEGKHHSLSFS
Outline: (§1)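 Isogenic murine BaF3 cells transformed with TEL-fused kinases, whose proliferation depends on the fused kinase, were used. Parental BaF3 cells served as the general selectivity counter-screen. The anti-proliferative read-out was reported as GI50.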

[3] = system: 5637; assay: Growth inhibition of human 5637 cells after 72 hrs by CellTiter-Glo or CCK-8 assay; assay type: functional; conditions: Homo sapiens, 5637, 72 h
[4] = target: Mast/stem cell growth factor receptor Kit (Homo sapiens) (UniProt P10721); assay: Inhibition of recombinant TEL-fused c-KIT (unknown origin) expressed in mouse BAF3 cells assessed as growth inhibition after 72 hrs by CellTiter-Glo or CCK-8 assay; assay type: cell-based; outline: as §1
[5] = system: DU-145; assay: Growth inhibition of human DU145 cells after 72 hrs by CellTiter-Glo or CCK-8 assay; assay type: functional; conditions: DU-145, 72 h
[6] = AUC (0 to t) in Sprague-Dawley rat at 1 mg/kg, iv up to 8 hrs; assay type: ADME, organism-based; parameters: time < 8 hr, dose 1 mg/kg, route intravenous; conditions: in vivo
Outline: (§2)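 Sprague Dawley rats given a single i.v. dose of 1 mg/kg or an oral dose of 10 mg/kg. Plasma AUC(0-t), AUC(0-∞), MRT(0-t), T1/2, Tmax and Cmax were derived and reported as mean±SD.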

[7] = Tmax in Sprague-Dawley rat at 10 mg/kg, po; assay type: ADME, organism-based; conditions: in vivo; outline: as §2
[8] = target: Epithelial discoidin domain-containing receptor 1 (Homo sapiens, UniProt Q08345); assay: Binding affinity to human DDR1 (565 to 876 amino acid residues) expressed in bacterial expression system assessed as percent control number at 1 uM by KINOMEscan assay
Outline: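 KINOMEscan competition binding panel of 468 kinases, with the compound tested at 1 µM. Binding is expressed as percent of control relative to DMSO.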

Mast/stem cell growth factor receptor Kit (Homo sapiens), sequence (P10721 whole entry, the tested form may be a part): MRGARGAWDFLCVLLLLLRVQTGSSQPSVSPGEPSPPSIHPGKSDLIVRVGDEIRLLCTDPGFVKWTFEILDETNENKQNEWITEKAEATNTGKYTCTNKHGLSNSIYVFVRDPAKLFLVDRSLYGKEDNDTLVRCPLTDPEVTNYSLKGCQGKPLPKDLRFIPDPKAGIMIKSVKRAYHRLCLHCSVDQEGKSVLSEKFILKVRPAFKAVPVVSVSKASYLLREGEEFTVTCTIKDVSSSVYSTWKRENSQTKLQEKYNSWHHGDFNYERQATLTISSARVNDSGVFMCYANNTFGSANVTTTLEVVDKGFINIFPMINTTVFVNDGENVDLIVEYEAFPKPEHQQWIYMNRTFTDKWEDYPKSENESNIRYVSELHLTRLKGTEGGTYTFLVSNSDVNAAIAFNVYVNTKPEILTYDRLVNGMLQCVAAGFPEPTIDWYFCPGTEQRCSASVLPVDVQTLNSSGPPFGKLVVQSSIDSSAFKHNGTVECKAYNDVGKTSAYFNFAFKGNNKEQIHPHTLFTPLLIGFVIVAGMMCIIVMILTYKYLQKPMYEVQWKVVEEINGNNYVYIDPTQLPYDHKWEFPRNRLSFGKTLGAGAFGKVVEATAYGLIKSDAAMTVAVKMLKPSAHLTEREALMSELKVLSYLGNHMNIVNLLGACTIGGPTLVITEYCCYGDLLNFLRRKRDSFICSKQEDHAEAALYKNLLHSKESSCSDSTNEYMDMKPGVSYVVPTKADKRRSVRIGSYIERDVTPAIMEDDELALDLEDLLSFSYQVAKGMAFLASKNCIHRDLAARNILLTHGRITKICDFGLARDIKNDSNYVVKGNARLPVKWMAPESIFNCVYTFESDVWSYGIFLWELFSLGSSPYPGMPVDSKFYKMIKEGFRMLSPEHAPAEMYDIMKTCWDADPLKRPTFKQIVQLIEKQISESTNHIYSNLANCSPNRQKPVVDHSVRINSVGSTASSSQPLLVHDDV
Epithelial discoidin domain-containing receptor 1, sequence (Q08345 whole entry, the tested form may be a part): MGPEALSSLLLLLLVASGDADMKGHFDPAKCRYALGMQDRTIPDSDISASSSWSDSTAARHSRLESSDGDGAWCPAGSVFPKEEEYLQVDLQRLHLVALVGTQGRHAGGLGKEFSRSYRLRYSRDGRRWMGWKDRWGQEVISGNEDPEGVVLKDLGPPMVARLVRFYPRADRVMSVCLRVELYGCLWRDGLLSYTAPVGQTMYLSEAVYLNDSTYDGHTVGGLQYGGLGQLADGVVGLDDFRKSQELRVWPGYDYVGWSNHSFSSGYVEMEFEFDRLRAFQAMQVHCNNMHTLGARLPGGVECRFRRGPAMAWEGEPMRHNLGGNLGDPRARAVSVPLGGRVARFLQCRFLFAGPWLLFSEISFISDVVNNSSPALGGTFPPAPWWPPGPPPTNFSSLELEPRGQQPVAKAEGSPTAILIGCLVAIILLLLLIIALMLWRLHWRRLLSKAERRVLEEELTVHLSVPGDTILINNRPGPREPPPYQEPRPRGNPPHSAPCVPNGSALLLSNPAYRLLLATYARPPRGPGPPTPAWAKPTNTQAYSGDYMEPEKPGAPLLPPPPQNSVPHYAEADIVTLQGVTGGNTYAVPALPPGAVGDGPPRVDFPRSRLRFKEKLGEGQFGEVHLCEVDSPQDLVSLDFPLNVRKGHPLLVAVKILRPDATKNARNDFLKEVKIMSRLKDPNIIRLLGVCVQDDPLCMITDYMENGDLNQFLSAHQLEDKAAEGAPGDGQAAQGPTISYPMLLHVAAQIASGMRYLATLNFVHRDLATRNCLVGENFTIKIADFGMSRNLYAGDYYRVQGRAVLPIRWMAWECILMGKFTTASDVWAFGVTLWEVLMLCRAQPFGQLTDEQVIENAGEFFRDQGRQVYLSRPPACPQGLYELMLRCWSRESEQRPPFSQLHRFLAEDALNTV

GI50 [2]: > 10 µM
GI50 [4]: 2.01 µM
GI50 [5]: 7.89 µM
AUC(0-t) at 8 h [6]: 1.39 µg·h/mL
Tmax [7]: 11.4 min
Activity [8]: 0.05%
Compound: C=CC(=O)Nc1cc(Nc2ncc(C(=O)Nc3cc(NC(=O)c4cc(OC)c(OC)c(OC)c4)ccc3C)c(NC)n2)ccc1C
GI50 [1]: > 10 µM
GI50 [3]: > 10 µM
